# Activity calls are given as the source filed them. No cut-off for these calls is given here.
# Columns and labels:
# [1] = species on record: Sus scrofa; assay: Inhibition of pig pepsin at 10 uM
# [2] = system: Mus musculus; assay: Inhibition of 20S proteasome beta5beta1 subunit binding in human RPMI 8226 cells xenografted mouse; assay type: functional, organism-based
# [3] = molecular target: Cytochrome P450 1A2 (Homo sapiens, UniProt P05177); assay: Inhibition of human recombinant CYP1A2 upto 30 uM; assay type: ADME; conditions: recombinant enzyme
# Method in brief: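 Recombinant human cytochrome P-450 isoforms were tested with fluorescent P-450 substrates, at test concentrations up to 30 µM.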
# [4] = Volume of distribution at steady state in Sprague-Dawley rat at 0.2 mg/kg, iv; assay type: ADME, organism-based; design: dose 0.2 mg/kg, route intravenous; conditions: in vivo, read-out: Vdss
# Method in brief: (§1)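 Single-dose pharmacokinetics after iv or oral administration in female Sprague–Dawley rats and in CD-1 mice; plasma exposure (AUC0–∞) used to derive steady-state volume of distribution, clearance, terminal half-life and absolute oral bioavailability.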
# [5] = molecular target: Dipeptidyl peptidase 1 (Bos taurus) (UniProt Q3ZCJ8); assay: Inhibition of bovine cathepsin C at 10 uM
# [6] = molecular target: Cytochrome P450 3A4 (Homo sapiens, UniProt P08684); assay: Inhibition of human recombinant CYP3A4; assay type: ADME
# [7] = molecular target: Neutrophil elastase (Homo sapiens) (UniProt P08246); assay: Inhibition of human neutrophil elastase 2 at 10 uM
# [8] = Metabolic stability in human liver microsomes; assay type: ADME, Microsome
# [9] = molecular target: Caspase-2 (Homo sapiens) (UniProt P42575); assay: Inhibition of human caspase 2 at 10 uM
# [10] = molecular target: Plasminogen (Homo sapiens) (UniProt P00747); assay: Inhibition of human plasmin at 10 uM
# [11] = Inhibition of bovine alpha chymotrypsin; design: species or system Bos taurus
# [12] = molecular target: Cathepsin G (Homo sapiens) (UniProt P08311); assay: Inhibition of human cathepsin G at 10 uM
# [13] = Half life in Sprague-Dawley rat at 0.8 mg/kg, po; assay type: ADME, organism-based; design: dose 0.8 mg/kg, route oral; conditions: in vivo
# Method in brief: (§2)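 Female Sprague–Dawley rats and CD-1 mice each received a single iv or oral (po) dose. Terminal half-life and systemic clearance were estimated from plasma exposure over time, alongside AUC0→∞, Vss and absolute oral bioavailability.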
# [14] = molecular target: Coagulation factor VII (Homo sapiens) (UniProt P08709); assay: Inhibition of human factor 7a at 10 uM
# [15] = Inhibition of bacterial prolyl oligopeptidase at 10 uM
# [16] = molecular target: Cathepsin G (Homo sapiens, UniProt P08311); assay: Inhibition of human cathepsin G
# [17] = molecular target: Cytochrome P450 2C19 (Homo sapiens, UniProt P33261); assay: Inhibition of human recombinant CYP2C19 upto 30 uM; assay type: ADME; conditions: recombinant enzyme
# Method in brief: (§3)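 Recombinant human P-450 isoforms (1A2, 2C9, 2C19, 2D6) with fluorescent P-450 substrates; tested at concentrations up to 30 µM to gauge inhibition.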
# [18] = molecular target: Pro-cathepsin H (Homo sapiens) (UniProt P09668); assay: Inhibition of human cathepsin H at 10 uM
# [19] = AUC (0 to infinity) in Sprague-Dawley rat at 0.8 mg/kg, po; assay type: ADME, organism-based; design: dose 0.8 mg/kg, route oral, time infinity; conditions: plasma
# Method in brief: (§4)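 Female Sprague–Dawley rats received a single dose by the iv or oral route. AUC from 0 to infinity was reported alongside terminal half-life, Vss, clearance and absolute oral bioavailability.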
# [20] = molecular target: Tissue-type plasminogen activator (Homo sapiens) (UniProt P00750); assay: Inhibition of human TPA at 10 uM
# [21] = Clearance in CD1 mouse at 4 mg/kg, iv; assay type: ADME, organism-based; design: dose 4 mg/kg, route intravenous; conditions: in vivo; method in brief: as §2
# [22] = molecular target: Neutrophil collagenase (Homo sapiens) (UniProt P22894); assay: Inhibition of human MMP8 at 10 uM
# [23] = Protein binding in dog plasma; assay type: ADME, cell-free, Canis lupus familiaris; conditions: read-out: PPB (converted)
# [24] = Volume of distribution at steady state in CD1 mouse at 4 mg/kg, iv; assay type: ADME, organism-based; design: dose 4 mg/kg, route intravenous; conditions: in vivo, read-out: Vdss; method in brief: as §1
# [25] = molecular target: Stromelysin-1 (Homo sapiens) (UniProt P08254); assay: Inhibition of human MMP3 at 10 uM
# [26] = molecular target: Cathepsin D (Homo sapiens) (UniProt P07339); assay: Inhibition of human cathepsin D at 10 uM
# [27] = Clearance in Sprague-Dawley rat at 0.2 mg/kg, iv; assay type: ADME, organism-based; design: dose 0.2 mg/kg, route intravenous; conditions: in vivo; method in brief: as §2
# [28] = molecular target: Cytochrome P450 2C9 (Homo sapiens, UniProt P11712); assay: Inhibition of human recombinant CYP2C9 upto 30 uM; assay type: ADME; conditions: recombinant enzyme; method in brief: as §3
# [29] = Inhibition of chymotrypsin-like activity of human erythrocyte 20S proteasome
# Method in brief: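 Isolated 20S proteasome purified from human erythrocytes was tested in a fluorimetric kinetic assay of chymotrypsin-like activity. Potency is reported as IC50.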
# [30] = molecular target: Caspase-9 (Homo sapiens) (UniProt P55211); assay: Inhibition of human caspase 9 at 10 uM
# [31] = species on record: Homo sapiens; assay: Inhibition of human tryptase at 10 uM
# [32] = molecular target: Caspase-8 (Homo sapiens) (UniProt Q14790); assay: Inhibition of human caspase 8 at 10 uM
# [33] = molecular target: Dipeptidyl peptidase 4 (Homo sapiens) (UniProt P27487); assay: Inhibition of human DPP4 at 10 uM
# [34] = molecular target: 72 kDa type IV collagenase (Homo sapiens) (UniProt P08253); assay: Inhibition of human MMP2 at 10 uM
# [35] = AUC (0 to infinity) in Sprague-Dawley rat at 0.2 mg/kg, iv; assay type: ADME, organism-based; design: dose 0.2 mg/kg, route intravenous, time infinity; conditions: plasma; method in brief: as §4
# [36] = molecular target: Endothelin-converting enzyme 1 (Homo sapiens) (UniProt P42892); assay: Inhibition of human ECE1 at 10 uM
# [37] = molecular target: Caspase-7 (Homo sapiens) (UniProt P55210); assay: Inhibition of human caspase 7 at 10 uM
# [38] = Protein binding in rat plasma; assay type: ADME, cell-free; conditions: read-out: PPB (converted)
# [39] = molecular target: Cathepsin Z (Homo sapiens) (UniProt Q9UBR2); assay: Inhibition of human cathepsin Z at 10 uM
# [40] = Inhibition of human chymotrypsin
# Method in brief: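 Cross-reactivity was tested against human pancreas α-chymotrypsin using a fluorogenic specific substrate. Results are expressed as IC50.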
# [41] = molecular target: Cytochrome P450 2D6 (Homo sapiens, UniProt P10635); assay: Inhibition of human recombinant CYP2D6 upto 30 uM; assay type: ADME; conditions: recombinant enzyme; method in brief: as §3
# [42] = molecular target: Matrilysin (Homo sapiens) (UniProt P09237); assay: Inhibition of human MMP7 at 10 uM
# [43] = molecular target: Chymase (Homo sapiens) (UniProt P23946); assay: Inhibition of human chymase at 10 uM
# [44] = system: A2780; assay: Cytotoxicity against human A2780 cells; assay type: functional, cell-based
# Method in brief: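 Antiproliferative activity was measured in A2780 ovarian carcinoma cells with a standard colorimetric assay of cell proliferation and viability. Results are expressed as IC50.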
# [45] = Half life in Sprague-Dawley rat at 0.2 mg/kg, iv; assay type: ADME, organism-based; design: dose 0.2 mg/kg, route intravenous; conditions: in vivo; method in brief: as §2
# [46] = molecular target: Interstitial collagenase (Homo sapiens) (UniProt P03956); assay: Inhibition of human MMP1 at 10 uM
# [47] = molecular target: Calpain-1 catalytic subunit (Homo sapiens) (UniProt P07384); assay: Inhibition of human calpain 1 at 10 uM
# [48] = molecular target: Caspase-3 (Homo sapiens) (UniProt P42574); assay: Inhibition of human caspase 3 at 10 uM
# [49] = molecular target: Cathepsin E (Homo sapiens) (UniProt P14091); assay: Inhibition of human cathepsin E at 10 uM
# Cathepsin D (Homo sapiens), sequence (P07339 65-162 limits assumed): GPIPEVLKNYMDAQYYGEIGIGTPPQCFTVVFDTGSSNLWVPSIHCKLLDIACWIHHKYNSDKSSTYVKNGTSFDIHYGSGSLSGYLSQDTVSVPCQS
# Cathepsin D (Homo sapiens), sequence (P07339 169-412 limits assumed): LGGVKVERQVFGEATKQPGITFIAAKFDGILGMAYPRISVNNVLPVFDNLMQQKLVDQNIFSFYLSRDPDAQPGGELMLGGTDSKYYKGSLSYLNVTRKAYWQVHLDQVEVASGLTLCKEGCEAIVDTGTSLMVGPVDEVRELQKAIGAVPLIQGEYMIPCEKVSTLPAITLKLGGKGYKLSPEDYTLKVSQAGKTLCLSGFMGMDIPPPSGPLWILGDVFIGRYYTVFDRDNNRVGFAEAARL
# Stromelysin-1 (Homo sapiens), sequence (P08254 100-477 limits assumed): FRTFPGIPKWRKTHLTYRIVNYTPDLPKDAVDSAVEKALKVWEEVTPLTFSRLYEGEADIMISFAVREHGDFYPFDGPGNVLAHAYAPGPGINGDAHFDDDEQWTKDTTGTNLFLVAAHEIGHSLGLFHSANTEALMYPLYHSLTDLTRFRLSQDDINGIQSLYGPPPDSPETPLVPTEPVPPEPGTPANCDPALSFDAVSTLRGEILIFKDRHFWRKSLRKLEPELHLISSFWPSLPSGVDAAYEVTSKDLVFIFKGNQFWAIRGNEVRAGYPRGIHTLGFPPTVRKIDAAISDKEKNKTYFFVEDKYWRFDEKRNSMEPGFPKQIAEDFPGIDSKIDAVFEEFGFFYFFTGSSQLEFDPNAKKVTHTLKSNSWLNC
# Calpain-1 catalytic subunit (Homo sapiens), sequence (P07384 whole entry): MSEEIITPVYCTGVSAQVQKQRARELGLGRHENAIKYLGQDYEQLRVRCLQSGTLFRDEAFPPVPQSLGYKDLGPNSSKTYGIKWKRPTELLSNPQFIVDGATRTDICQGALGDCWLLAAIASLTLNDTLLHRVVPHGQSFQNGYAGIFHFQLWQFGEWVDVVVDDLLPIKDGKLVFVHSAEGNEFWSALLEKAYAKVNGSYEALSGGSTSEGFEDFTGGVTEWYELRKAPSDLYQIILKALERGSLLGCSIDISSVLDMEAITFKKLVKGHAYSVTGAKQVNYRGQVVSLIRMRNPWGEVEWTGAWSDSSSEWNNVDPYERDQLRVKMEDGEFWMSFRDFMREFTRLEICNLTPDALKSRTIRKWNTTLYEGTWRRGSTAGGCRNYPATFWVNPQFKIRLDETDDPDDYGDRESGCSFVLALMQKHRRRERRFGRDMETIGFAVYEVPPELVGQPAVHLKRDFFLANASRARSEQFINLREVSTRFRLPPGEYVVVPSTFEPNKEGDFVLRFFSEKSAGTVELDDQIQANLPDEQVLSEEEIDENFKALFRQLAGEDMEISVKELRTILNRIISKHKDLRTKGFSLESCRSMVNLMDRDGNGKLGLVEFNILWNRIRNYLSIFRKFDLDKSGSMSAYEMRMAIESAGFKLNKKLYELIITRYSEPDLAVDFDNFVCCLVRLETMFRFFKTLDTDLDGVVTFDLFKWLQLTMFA
# Dipeptidyl peptidase 4 (Homo sapiens), sequence (P27487 whole entry, looked up): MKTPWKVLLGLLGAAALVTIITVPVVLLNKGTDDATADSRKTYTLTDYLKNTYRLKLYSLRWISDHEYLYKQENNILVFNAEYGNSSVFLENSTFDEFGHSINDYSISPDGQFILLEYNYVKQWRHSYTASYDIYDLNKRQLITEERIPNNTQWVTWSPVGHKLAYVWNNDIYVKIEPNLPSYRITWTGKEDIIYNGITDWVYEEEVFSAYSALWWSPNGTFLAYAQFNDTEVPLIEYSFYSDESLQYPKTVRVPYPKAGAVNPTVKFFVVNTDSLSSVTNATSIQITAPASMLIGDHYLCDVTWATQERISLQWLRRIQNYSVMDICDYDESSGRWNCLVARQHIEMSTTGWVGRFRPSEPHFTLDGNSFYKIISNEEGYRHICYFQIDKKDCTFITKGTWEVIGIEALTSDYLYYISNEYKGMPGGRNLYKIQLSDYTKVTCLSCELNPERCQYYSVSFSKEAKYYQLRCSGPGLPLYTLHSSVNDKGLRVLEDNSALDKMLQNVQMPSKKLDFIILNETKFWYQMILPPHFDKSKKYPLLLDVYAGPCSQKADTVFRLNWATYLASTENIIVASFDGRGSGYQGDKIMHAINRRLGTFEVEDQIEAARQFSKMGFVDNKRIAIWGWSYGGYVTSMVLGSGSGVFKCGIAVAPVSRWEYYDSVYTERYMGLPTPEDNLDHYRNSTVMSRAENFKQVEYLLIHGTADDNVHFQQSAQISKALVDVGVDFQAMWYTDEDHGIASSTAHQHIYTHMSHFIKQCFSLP
# Plasminogen (Homo sapiens), sequence (P00747 97-580 limits assumed): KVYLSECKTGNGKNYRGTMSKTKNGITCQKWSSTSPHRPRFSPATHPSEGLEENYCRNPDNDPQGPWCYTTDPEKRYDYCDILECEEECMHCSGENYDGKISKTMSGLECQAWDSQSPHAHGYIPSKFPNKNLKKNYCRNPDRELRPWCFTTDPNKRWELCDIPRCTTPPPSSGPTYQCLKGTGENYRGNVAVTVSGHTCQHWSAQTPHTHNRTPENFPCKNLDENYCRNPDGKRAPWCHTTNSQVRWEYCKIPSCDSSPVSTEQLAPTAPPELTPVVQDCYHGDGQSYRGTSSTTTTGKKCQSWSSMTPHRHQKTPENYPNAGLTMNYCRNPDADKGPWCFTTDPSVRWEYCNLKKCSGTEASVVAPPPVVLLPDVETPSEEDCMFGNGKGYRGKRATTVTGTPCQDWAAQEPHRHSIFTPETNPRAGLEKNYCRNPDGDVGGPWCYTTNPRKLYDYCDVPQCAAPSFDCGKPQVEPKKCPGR
# Plasminogen (Homo sapiens), sequence (P00747 581-810 limits assumed): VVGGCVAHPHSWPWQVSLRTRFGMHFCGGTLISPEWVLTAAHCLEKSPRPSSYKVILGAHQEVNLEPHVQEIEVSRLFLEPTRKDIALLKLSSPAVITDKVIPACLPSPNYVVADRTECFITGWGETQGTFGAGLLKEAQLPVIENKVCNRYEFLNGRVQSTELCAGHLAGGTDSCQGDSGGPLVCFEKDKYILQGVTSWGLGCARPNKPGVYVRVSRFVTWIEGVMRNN
# Neutrophil collagenase (Homo sapiens), sequence (P22894 101-467 limits assumed): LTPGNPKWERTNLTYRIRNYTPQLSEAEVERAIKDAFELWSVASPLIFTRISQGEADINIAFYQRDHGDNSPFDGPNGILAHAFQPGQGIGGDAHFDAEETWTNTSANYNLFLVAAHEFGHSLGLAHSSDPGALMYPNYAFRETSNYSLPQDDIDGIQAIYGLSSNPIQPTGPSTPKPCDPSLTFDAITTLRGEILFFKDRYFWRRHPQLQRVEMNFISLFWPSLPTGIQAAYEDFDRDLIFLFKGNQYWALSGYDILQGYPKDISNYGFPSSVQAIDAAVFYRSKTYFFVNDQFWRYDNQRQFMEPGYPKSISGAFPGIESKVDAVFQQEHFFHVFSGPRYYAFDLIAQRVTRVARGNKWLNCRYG
# Caspase-7 (Homo sapiens), sequence (P55210 24-198 limits assumed): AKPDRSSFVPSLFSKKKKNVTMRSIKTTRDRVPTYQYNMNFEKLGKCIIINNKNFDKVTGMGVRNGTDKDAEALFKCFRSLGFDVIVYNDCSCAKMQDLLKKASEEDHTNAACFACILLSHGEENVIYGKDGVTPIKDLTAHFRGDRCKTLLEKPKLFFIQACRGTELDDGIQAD
# Caspase-7 (Homo sapiens), sequence (P55210 207-303 limits assumed): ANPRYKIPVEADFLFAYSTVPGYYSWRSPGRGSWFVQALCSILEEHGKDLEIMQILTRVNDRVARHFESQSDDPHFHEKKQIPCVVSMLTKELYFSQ
# Coagulation factor VII (Homo sapiens), sequence (P08709 61-212 limits assumed): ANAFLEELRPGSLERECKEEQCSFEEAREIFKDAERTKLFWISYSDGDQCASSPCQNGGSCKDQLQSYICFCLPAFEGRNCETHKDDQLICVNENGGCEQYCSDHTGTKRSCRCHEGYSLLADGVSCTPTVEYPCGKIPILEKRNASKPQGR
# Coagulation factor VII (Homo sapiens), sequence (P08709 213-466 limits assumed): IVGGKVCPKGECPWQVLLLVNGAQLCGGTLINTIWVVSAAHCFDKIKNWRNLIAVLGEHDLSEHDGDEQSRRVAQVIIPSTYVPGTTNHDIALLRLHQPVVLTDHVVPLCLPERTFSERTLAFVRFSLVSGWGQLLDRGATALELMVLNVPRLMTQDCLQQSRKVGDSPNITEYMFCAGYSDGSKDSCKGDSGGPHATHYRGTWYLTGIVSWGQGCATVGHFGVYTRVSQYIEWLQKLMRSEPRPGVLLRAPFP
# Caspase-2 (Homo sapiens), sequence (P42575 170-325 limits assumed): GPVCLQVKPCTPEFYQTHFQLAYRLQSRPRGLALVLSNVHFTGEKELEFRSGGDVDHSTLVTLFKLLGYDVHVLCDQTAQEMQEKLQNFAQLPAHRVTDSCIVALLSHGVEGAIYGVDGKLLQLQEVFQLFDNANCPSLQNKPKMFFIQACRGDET
# Caspase-2 (Homo sapiens), sequence (P42575 334-452 limits assumed): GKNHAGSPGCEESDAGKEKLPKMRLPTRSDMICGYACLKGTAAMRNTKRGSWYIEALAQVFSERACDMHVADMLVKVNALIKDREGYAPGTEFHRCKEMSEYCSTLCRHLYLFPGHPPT
# Caspase-9 (Homo sapiens), sequence (P55211 1-315 limits assumed): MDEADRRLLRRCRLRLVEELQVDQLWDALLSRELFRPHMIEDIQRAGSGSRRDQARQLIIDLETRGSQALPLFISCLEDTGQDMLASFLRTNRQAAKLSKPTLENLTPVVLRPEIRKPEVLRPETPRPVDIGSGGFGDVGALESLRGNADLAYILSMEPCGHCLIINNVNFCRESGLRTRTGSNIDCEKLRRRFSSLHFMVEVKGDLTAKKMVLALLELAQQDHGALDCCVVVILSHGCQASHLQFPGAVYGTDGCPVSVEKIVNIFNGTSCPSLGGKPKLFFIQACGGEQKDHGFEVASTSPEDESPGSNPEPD
# Caspase-9 (Homo sapiens), sequence (P55211 331-416 limits assumed): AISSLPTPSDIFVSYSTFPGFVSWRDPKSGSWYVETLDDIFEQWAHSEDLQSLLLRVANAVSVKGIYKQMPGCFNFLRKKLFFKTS
smiles,measurement,setting,value
CC(C)C[C@H](NC(=O)[C@@H](NC(=O)c1cccc(-c2ccccc2)n1)[C@@H](C)O)B(O)O [DELANZOMIB],inhibition,[1],-5%
same,Activity,[2],inactive
same,Activity,[3],Not Active
same,Vd,[4],18.1 L/kg
same,inhibition,[5],-8%
same,IC50,[6],3.5 µM
same,inhibition,[7],72%
same,half-life,[8],> 0.667 h
same,inhibition,[9],1%
same,inhibition,[10],-1%
same,IC50,[11],1.5 µM
same,inhibition,[12],86%
same,half-life,[13],86 h
same,inhibition,[14],2%
same,inhibition,[15],13%
same,IC50,[16],2.11 µM
same,Activity,[17],Not Active
same,inhibition,[18],6%
same,AUC(0-inf),[19],2200 ng·h/mL
same,inhibition,[20],0%
same,clearance,[21],23.3 mL/min/kg
same,inhibition,[22],-1%
same,fraction unbound,[23],0.001
same,Vd,[24],10.3 L/kg
same,inhibition,[25],-3%
same,inhibition,[26],1%
same,clearance,[27],3.17 mL/min/kg
same,Activity,[28],Not Active
same,IC50,[29],0.0038 µM
same,inhibition,[30],-1%
same,inhibition,[31],-3%
same,inhibition,[32],-2%
same,inhibition,[33],-5%
same,inhibition,[34],-5%
same,AUC(0-inf),[35],1030 ng·h/mL
same,inhibition,[36],21%
same,inhibition,[37],0%
same,fraction unbound,[38],0.001
same,inhibition,[39],5%
same,IC50,[40],5.33 µM
same,Activity,[41],Not Active
same,inhibition,[42],-3%
same,inhibition,[43],80%
same,IC50,[44],0.0137 µM
same,half-life,[45],71 h
same,inhibition,[46],1%
same,inhibition,[47],0%
same,inhibition,[48],2%
same,inhibition,[49],-3%
